Activity calls are given as the source filed them. Unless noted, no stated cut-off is given here; in the data, active means inhibition above about 30%; inactive means the rest.
Columns and labels:
[1] = reducers of endogenous Her2 protein level, primary screen, SKBR3 breast tumor cells, AlphaScreen, ATP viability (AID 461;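 active means Her2 level under about 52% in both replicate screens, with viability over 70% of control, limit read from the data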;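 on Her2 level: lower value means less Her2 protein in the cells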;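 on viability: percent of carrier control wells set as 100% viability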); settings: 18-24 h, measured here: SKBR3 viability, ATP luminescence, at 10 µM
[2] = target: Receptor tyrosine-protein kinase erbB-2 (Homo sapiens) (UniProt P04626); experiment: as above; settings: 18-24 h, at 10 µM, stronger effect = lower value
[3] = SK-BR-3 cell growth inhibitors, pilot screen, 24 h, human (AID 572;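 active means viability at or below 10% of carrier control in both of two separate runs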;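 further: compound exposure lasted between 18 and 24 h rather than exactly 24 h; 100% = carrier-treated control wells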); settings: SK-BR-3 viability, CellTiter-Glo luminescence, at 10 µM, stronger effect = lower value
[4] = HUVEC growth inhibition – cell-based, human, primary screen (AID 575;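 active means viability at or below 30% in both replicate assays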;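 further: 100% = median of untreated cell wells with 0.1% DMSO on each plate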); settings: HUVEC proliferation, CellTiter-Glo luminescence, 72 h; at 10 µM; stronger effect = lower value
In short: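 Test system: HUVEC primary cells. Quantity: 1250 endothelial cells in each well. Dosing: single-point 10 µM, DMSO 0.1% final. Incubation: 72 h treatment at 37 °C. Measured by: CTG luminescence. Control set: DMSO cell controls and MePR drug controls. Plate: collagen-coated 384-well format.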

[5] = reversal of MRP1-mediated doxorubicin resistance, pilot screen, H69AR cells, doxorubicin co-treatment (AID 601;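 active means viability loss from added drug above about 55%, and viability with drug at most 40%, in both replicates, limit read from the data, passing the limit was not always enough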); settings: CellTiter-Glo, 72 h, at 10 µM; for differential viability (reversal): stronger effect = higher value
[6] = 384-well plate pilot, post-Golgi transport modulator project, inhibition of yeast transport mutant growth (AID 636; in the data active means inhibition above about 31%); settings: absorbance 615 nm, about 18 h, stronger effect = higher value
[7] = growth suppression of yeast trafficking mutant, preliminary HTS, modulators of trafficking downstream of Golgi apparatus project, 1536-format plate, OD 615 nm (AID 637); settings: yeast transport mutant growth, absorbance 615 nm, 18 h; stronger effect = higher value
[8] = H69AR cells + 2 uM doxorubicin, measured here: viability with 2 uM doxorubicin, stronger effect = lower value
[9] = H69AR cells, compound alone cytotoxicity

Sequence of Receptor tyrosine-protein kinase erbB-2 (Homo sapiens) (P04626 whole entry, looked up): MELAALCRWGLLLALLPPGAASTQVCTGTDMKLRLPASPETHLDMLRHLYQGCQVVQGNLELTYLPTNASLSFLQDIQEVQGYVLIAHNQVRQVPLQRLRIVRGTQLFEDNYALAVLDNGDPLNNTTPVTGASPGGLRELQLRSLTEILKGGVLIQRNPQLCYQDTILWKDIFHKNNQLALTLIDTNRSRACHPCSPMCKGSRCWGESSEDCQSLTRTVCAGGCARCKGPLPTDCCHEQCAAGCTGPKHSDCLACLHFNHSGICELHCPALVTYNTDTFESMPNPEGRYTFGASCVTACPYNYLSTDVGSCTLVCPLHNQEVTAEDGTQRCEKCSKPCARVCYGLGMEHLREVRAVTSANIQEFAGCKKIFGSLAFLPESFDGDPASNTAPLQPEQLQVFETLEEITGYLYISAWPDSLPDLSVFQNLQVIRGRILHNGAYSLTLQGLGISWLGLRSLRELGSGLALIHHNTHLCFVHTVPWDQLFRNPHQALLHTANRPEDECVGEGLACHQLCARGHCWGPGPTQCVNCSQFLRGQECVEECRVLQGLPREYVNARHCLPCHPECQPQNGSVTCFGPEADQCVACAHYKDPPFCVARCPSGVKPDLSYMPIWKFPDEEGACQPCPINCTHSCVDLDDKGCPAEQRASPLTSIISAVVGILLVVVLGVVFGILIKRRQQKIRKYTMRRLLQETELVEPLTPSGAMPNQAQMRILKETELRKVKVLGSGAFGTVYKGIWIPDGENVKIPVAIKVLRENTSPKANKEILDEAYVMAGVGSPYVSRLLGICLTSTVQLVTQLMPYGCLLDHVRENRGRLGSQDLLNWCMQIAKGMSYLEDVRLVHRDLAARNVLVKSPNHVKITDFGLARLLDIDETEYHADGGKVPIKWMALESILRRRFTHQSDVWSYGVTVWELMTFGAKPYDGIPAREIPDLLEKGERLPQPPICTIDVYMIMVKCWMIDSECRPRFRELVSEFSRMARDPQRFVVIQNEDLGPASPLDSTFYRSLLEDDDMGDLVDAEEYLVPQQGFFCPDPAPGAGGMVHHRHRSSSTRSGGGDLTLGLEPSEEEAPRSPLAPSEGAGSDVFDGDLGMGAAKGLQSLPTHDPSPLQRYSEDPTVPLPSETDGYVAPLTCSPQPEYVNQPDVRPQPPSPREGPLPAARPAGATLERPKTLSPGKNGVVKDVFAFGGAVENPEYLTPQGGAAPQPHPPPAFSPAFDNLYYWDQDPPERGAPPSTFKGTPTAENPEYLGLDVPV

Compound | viability [1] | Her2 level [2] | viability [3] | viability [4] | differential viability (reversal) ([5]; H69AR cells + 2 uM doxorubicin) | viability [5, 8] | viability [5, 9] | inhibition [6] | inhibition [7]
C=C(C)COc1ccc(-c2nc(N)ncc2Oc2ccccc2OCC)c(O)c1 | 79% | 84.5% (inactive) | 79% (inactive) | 85.5% (inactive) | -12.4% (inactive) | 51.6% | 39.1% | -0.66% (inactive) | 24.4% (inactive)
CCOC(=O)c1oc2ccccc2c1NC(=O)c1cccc(OC)c1OC | 96.5% | 100% (inactive) | 96.5% (inactive) | 51% (inactive) | -68.6% (inactive) | 88.2% | 19.6% | -2.99% (inactive) | -2.22% (inactive)
O=C(NCc1ccc2c(c1)OCO2)c1cccc2c1C(=O)N(C1CCCCC1)C2 | 102% | 72.5% (inactive) | 102% (inactive) | 87% (inactive) | -12.7% (inactive) | 71.9% | 59.2% | -0.38% (inactive) | 2.83% (inactive)
CCN(CC)CC(=O)Nc1ccc(-c2nc3cc(NC(=O)CN(CC)CC)ccc3o2)cc1 | 91% | 82.5% (inactive) | 91% (inactive) | 3.96% (active) | -14.4% (inactive) | 58.6% | 44.2% | -2.13% (inactive) | -9.34% (inactive)
CCOC(=O)c1sc(Nc2nc3c(OC)cccc3s2)nc1C | 81.5% | 72% (inactive) | 81.5% (inactive) | 63.3% (inactive) | -7.45% (inactive) | 66.6% | 59.2% | 0.13% (inactive) | -4.76% (inactive)
C=CCn1c(N)c(C(=O)OC(C)(C)C)c2nc3ccccc3nc21 | 102% | 90.5% (inactive) | 102% (inactive) | 70.5% (inactive) | -15.9% (inactive) | 66.7% | 50.8% | 0.66% (inactive) | 1.94% (inactive)
Cc1ccc(CNC(=O)c2coc(=O)c3ccccc23)o1 | 93.5% | 81% (inactive) | 93.5% (inactive) | 81.8% (inactive) | -24.6% (inactive) | 67% | 42.4% | -0.53% (inactive) | -5.82% (inactive)
C=CCSC1=C(C#N)C(c2ccccc2C)CC(=O)N1 (stereo not drawn) | 95.5% | 99% (inactive) | 95.5% (inactive) | 89% (inactive) | -0.42% (inactive) | 10.6% | 10.1% | -2.21% (inactive) | -2.38% (inactive)
C=CCn1c(COc2ccc(Cl)cc2)nnc1SCC(=O)N1CC(=O)Nc2ccccc21 | 92% | 76.5% (inactive) | 92% (inactive) | 65.5% (inactive) | -10.9% (inactive) | 73.5% | 62.7% | -5.2% (inactive) | -3.02% (inactive)
Cc1ccc2c(c1)c1c(n2CC(O)Cn2c(C)nc3ccccc32)/C(=N\O)CCC1 (stereo not drawn) | 108% | 76.5% (inactive) | 108% (inactive) | 1.52% (active) | -12.7% (inactive) | 44.1% | 31.5% | -4.27% (inactive) | 15.4% (inactive)
O=C(Nc1ccc(F)cc1)N(Cc1ccco1)Cc1cc2cc3c(cc2[nH]c1=O)OCO3 | 86.5% | 90.5% (inactive) | 86.5% (inactive) | 58.7% (inactive) | 35.4% (inactive) | 19.6% | 55% | -6.32% (inactive) | -12.8% (inactive)
Cc1ccc(NC(=O)COS(=O)c2ccc(C)cc2)cc1 (stereo not drawn) | 97% | 95.5% (inactive) | 97% (inactive) | 69% (inactive) | -2.71% (inactive) | 41.3% | 38.6% | -1.69% (inactive) | -0.63% (inactive)
Cc1ccc(NC(=O)c2oc3ccc(S(=O)(=O)N4CCOCC4)cc3c2C)cc1C | 91% | 83.5% (inactive) | 91% (inactive) | 51.6% (inactive) | -5.16% (inactive) | 48.6% | 43.4% | -5.26% (inactive) | 2.54% (inactive)
COc1ccccc1-c1c(C)nn2c(N3CCC4(CC3)OCCO4)cc(C)nc12 | 90% | 89% (inactive) | 90% (inactive) | 99.3% (inactive) | 30.6% (inactive) | 29.3% | 60% | -1.05% (inactive) | -2.42% (inactive)
CCOC(=O)c1nnc2cc(-c3ccc(Br)cc3)nn2c1C | 76.5% | 93.5% (inactive) | 76.5% (inactive) | 70.3% (inactive) | 6.1% (inactive) | 43.6% | 49.7% | 4.55% (inactive) | -5.24% (inactive)
COc1cccc(Cn2c(-c3nonc3N)nc3ccccc32)c1 | 93.5% | 82% (inactive) | 93.5% (inactive) | 58.2% (inactive) | -46.7% (inactive) | 62.7% | 16% | -2.6% (inactive) | -2.06% (inactive)
CCOC(=O)N1CCN(CCC(=O)c2ccc(Cl)cc2)CC1 | 106% | 89.5% (inactive) | 106% (inactive) | 86.4% (inactive) | -5.11% (inactive) | 17.9% | 12.8% | -2.99% (inactive) | -6.51% (inactive)

Reference: PubChem BioAssay
